The sample as a whole holds a higher share of hits than the screen did.
G6PDH CS: L. mesenteroides G6PDH inhibition counter-screen. actives 0.12% (n = 200,000). AID 1020. inhibition, % at 5 µM. Purified L. mesenteroides G6PDH, diaphorase/resazurin coupled fluorescence, 45 min
Diaph inh CS: inhibits diaphorase or chemically oxidizes, flagging diaphorase assay artifacts. AID 1217. diaphorase resazurin-to-resorufin fluorescence, NADH, 16 min; bacterial (C. kluyveri) enzyme, not human. actives 0.69% (n = 190,000). inhibition, % at 20 µM;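 active means primary screen inhibition at 20 µM above a set limit, cut at about 50% in these data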;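 further: plate controls were DMSO with full reaction for no effect and wells lacking NADH for full effect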
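Assay system: diaphorase enzyme from Clostridium kluyveri; Input: enzyme working solution with 0.14 U/mL diaphorase; Timing: 16 min at room temperature; Technique: resorufin fluorescence, excitation 544 nm, emission 590 nm; Benchmarks: positive control minus NADH, DMSO neutral control.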
Diaph act CS: diaphorase activation or chemical reduction counter-screen; Diaphorase/resazurin coupled assay, resorufin fluorescence, 16 min; stronger effect = higher value; 1 = vehicle wells, 0 = NADH-free wells; activation factor at 20 µM; actives 0.005% (n = 190,000);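 active means diaphorase activity raised at least twofold by the compound at 20 µM; inactive means activation factor below 2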
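Material: Clostridium kluyveri diaphorase, purified enzyme; Quantity: enzyme 0.07 U/mL final; Medium: HEPES pH 7.4 buffer with MgCl2 and Tween 20; Dosing: single compound dose of 20 µM, 1% DMSO final; Schedule: 16 min reaction at room temperature; Measured by: red resorufin fluorescence at 544/590 nm excitation/emission.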
PfG6PD inh: PfG6PD (Plasmodium falciparum) enzyme inhibition | inhibition, % at 20 µM | PfGluPho enzyme, NADPH resazurin-diaphorase fluorescence | actives 0.78% (n = 350,000);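 active means inhibition reaching at least a set limit at 20 µM in the primary screen, cut at about 59% in these data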;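 further: 0% = DMSO wells with substrate and 100% = DMSO wells lacking glucose-6-phosphate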
Lmaj promast: inhibitors of Leishmania major promastigote growth. actives 9% (n = 200,000). Leishmania major promastigotes, resazurin fluorescence viability. inhibition, % at 10 µM;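 further: promastigotes grown with compound for 44 hours at 28 °C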
DTT redox prof: compounds producing H2O2 with reducing agent – biochemical, NIH compound library profiling, artefact control for MLSCN library redox annotation, primary screen; activation, % at 10 µM; DTT-dependent redox cycling H2O2, phenol red/HRP absorbance; 100% = 100 µM peroxide control, 0% = buffer; actives 0.03% (n = 200,000);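 active means activation of at least 50% relative to the plate's high and low controls in the primary single-dose screen; inactive means activation below 50%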;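 further: compound incubated with DTT at 0.8 mM final as the reducing agent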
The depositor's hits bear a star; . = no result given. Unless noted, no stated cut-off is given here; in the data, active means inhibition above about 50%; inactive means the rest.

SMILES	G6PDH CS	Diaph inh CS	Diaph act CS	PfG6PD inh	Lmaj promast	DTT redox prof
COc1ccc(NC(=O)c2ccccc2NC(=O)CSc2ccc(Cl)cc2)cc1	38	2	1	-13	-1	3
CN1CCN(c2nc(N3CCN(CCO)CC3)nc3ccccc23)CC1	3	-1	1	11	100*	0
c1ccc(Oc2cccc(CN3CCCCC3)c2)cc1	13	10	0.9	-8	100*	0
COc1ccc(N=Cc2c(O)c3ccccc3n2C(C)=O)cc1	.	.	.	29	.	.
Cc1ccc(C)c2[nH]c(=O)c(CCNC(=O)C(C)(C)C)cc12	19	2	1	12	-5	0
Cc1ccc(N(Cc2ccccc2)C(=O)CN2C(=O)NC3(CCCC3)C2=O)cc1	.	.	.	8	.	.
Cc1cc(C)nc(NC2=NCC(=O)N2c2cc(Cl)cc(Cl)c2)n1	3	11	0.9	-13	6	0
O=C(NCc1ccccc1)c1ccc(CS(=O)Cc2cccc(Cl)c2)o1 (centres undefined)	.	.	.	7	.	.
Cc1c(Cl)cccc1-c1ccc(/C=N/n2cnnc2)o1	5	17	0.8	14	69*	0
Cc1ccc(C(=O)N2CCSC2=S)cc1	1	-1	1	0	-8	-1
COc1ccc(NC(=O)CCN2CCN(S(=O)(=O)c3ccc(C(C)C)cc3)CC2)cc1	0	12	0.9	-19	3	0
CN(C)CCCCOc1ccc(F)cc1	10	21	0.8	-1	-1	-1
Cc1cccc(Cl)c1OCCN1CCCC1	.	.	.	-7	.	.
O=C(CN1CCN(c2ccc(Cl)cc2)CC1)NCc1ccccc1	2	86*	0.1	-9	-5	1
Cc1cnc(C2OCCO2)c2cccc(N)c12	.	.	.	51	.	.
CCOC(=O)N1CCN(CC(=O)Nc2ccccc2C(=O)Nc2ccccc2)CC1	.	.	.	-2	.	.
Cc1ccc(C)c(NC(=O)CCC(=O)NNS(=O)(=O)c2ccc(Cl)cc2)c1	.	.	.	2	.	.
COc1ccc(C(=O)Nc2nc3ccccc3[nH]2)cc1S(=O)(=O)N1CCCC1	9	-7	1.1	-14	59*	0
Cc1nn(-c2ccccc2)c(Cl)c1/C=C1\N=C(c2ccccc2)OC1=O	.	.	.	.	-7	1
O=C(Nc1nnc(S(=O)(=O)N2CCCCCC2)s1)c1ccccc1	.	.	.	33	.	.
CCOc1ccc(-n2c(SCC(=O)N3CCC(C(=O)O)CC3)nc3ccccc3c2=O)cc1	.	.	.	14	.	.
COc1ccc(Cn2nnnc2C(CC(C)C)N2CCN(c3ccccc3)CC2)cc1 (centres undefined)	6	12	0.9	9	33	0
COC(=O)c1cc(OC)c(OC)cc1NC(=S)N1CCN(C/C=C/c2ccccc2)CC1	-7	16	0.8	7	99*	0
COc1ccc(C2CC(=O)c3cnc(NC(=O)c4ccccc4OC)nc3C2)c(OC)c1 (centres undefined)	4	15	0.8	11	86*	2
O=C(C1CC1)N1CCc2cc(Br)cc(S(=O)(=O)NCCCN3CCCC3)c21	-13	5	0.9	17	99*	-1
SMILES	G6PDH CS	Diaph inh CS	Diaph act CS	PfG6PD inh	Lmaj promast	DTT redox prof
COc1ccccc1-n1cnc2cc(NCc3cccs3)ccc21	2	20	0.8	27	96*	-2
COC(=O)c1ccc(CNC(=O)C2CCC(=O)N(CCCc3ccccc3)C2)cc1 (centres undefined)	.	.	.	-3	.	.
CN(C)c1ccc(C(=S)N2CCCCCC2)cc1	0	17	0.8	23	76*	0
CCOc1cc(CNCC(C)C)c(Cl)cc1OCC(=O)Nc1ccccc1	-5	13	0.9	1	82*	-1
Cc1cc(C)c(OCCCCCNCCO)c(C)c1	0	2	1	-10	90*	0
Fc1ccc(/C=N/Nc2nc3ccccc3[nH]2)cc1F	-5	-17	1.2	9	90*	-1
C=CCn1c(SCc2nc3ccccc3c(=O)[nH]2)nc2sc3c(c2c1=O)CCCC3	.	.	.	4	.	.
CC(C)NCCCCOc1ccccc1-c1ccccc1	0	12	0.9	.	98*	0
O=C(C1=C[C@H](C2CC2)C[C@H](OCCCCO)O1)N1CCN(Cc2ccc3c(c2)OCO3)CC1	3	49	0.5	-4	16	-1
CC(C)CN1C=C2C(=O)C(C)(OC(=O)C3CCCC3)C(=O)C=C2C=C1c1ccsc1 (centres undefined)	.	.	.	44	.	.
Cc1cccc(N2CCN(C(=O)CCCn3c(=S)[nH]c4cc5c(cc4c3=O)OCO5)CC2)c1C	-2	19	0.8	14	64*	0
Oc1ccccc1-c1nc2cnccn2c1Nc1ccc2c(c1)OCCO2	5	8	0.9	-10	77*	0
CSc1nccc(-c2nn(-c3ccc(C)cc3)ccc2=O)n1	12	-12	1.1	7	100*	0
CC(C)OCCCNC(=O)c1cc2c(=O)n(C)c3ccccc3c2n1C	-3	14	0.9	25	0	-1
O=C(Nc1ccc(F)c(Cl)c1)C1CC2CCC1C2 (centres undefined)	.	.	.	27	.	.
O=C1c2cccc3c([N+](=O)[O-])ccc(c23)C(=O)N1O	.	.	.	28	.	.
C/C(=N/NC(=O)c1sc(=S)n(C)c1C)c1ccccc1	-14	4	1	-10	-3	0
Cc1cccc(C(C)(C)C)c1OCCCCN1CCCC1	-2	6	0.9	-7	100*	0
c1ccc(-n2ncc3c(NCc4cccnc4)ncnc32)cc1	2	8	0.9	2	61*	1
CCOc1cc(/C=C2\SC(=N)N(c3nccs3)C2=O)ccc1OCCN1CCOCC1	-4	2	1	-5	97*	-1
COc1ccc(NC(=O)c2cccc(S(=O)(=O)N3CCc4ccccc43)c2)cn1	-7	1	1	13	94*	-1
C/C(=N\OCC(=O)OCC(=O)NC(=O)c1ccc(OC(F)F)cc1)c1ccc2c(c1)OCO2	.	.	.	8	.	.
CCN(CC)c1ccc2cc(C(=O)NNC(=O)c3ccc(S(=O)(=O)N4CCCCC4)cc3)c(=O)oc2c1	-2	8	0.9	-12	92*	0
CC(/C=N/n1c(-c2ccccn2)n[nH]c1=S)=C\c1ccccc1	.	.	.	18	.	.
